The values that follow come from ChEMBL document CHEMBL1133693, “Peptide and peptide mimetic inhibitors of antigen presentation by HLA-DR class II MHC molecules. Design, structure-activity relationships, and X-ray crystal structures” (J Med Chem, 2000).

Starred links: 1 amine or outer side, 2 acyl side, 3 side chain; linkers in the order of their positions; H or OH if unused. Non-standard residues stand in square brackets, D forms with d. Residues, ends and D or L forms follow the SMILES beside them. ξ: configuration not given here. Haic = O=C1[C@@H](N[*:1])CCc2cccc3c2N1[C@H](C(=O)[*:2])C3; X1 = O=C([C@@H]1C(c2ccccc2)CCN1[*:1])[*:2]; NMePhg = CN[C@H](C(=O)O)c1ccccc1; Tic = O=C(O)[C@@H]1Cc2ccccc2CN1; Cha = N[C@@H](CC1CCCCC1)C(=O)O; NMeL = CN[C@@H](CC(C)C)C(=O)O; ξTle = CC(C)(C)C(N)C(=O)O; NMeA = CN[C@@H](C)C(=O)O; ξNMeA = CNC(C)C(=O)O

Series [1] deals with T-cell. The series can be described thus: T-cell inhibitory potency relative to the IC50 of a(Cha)AAAKTAAAAa-NH2 iMHC class II DRB1*0101. The class given is functional, Homo sapiens.
A short description of series [2]: Mean relative potency is the ratio of potencies of 'Ac-(Cha)RAMASL-NH2' and compound to inhibit MHC class II DRB1*0401. In a few lines:
(§1)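 Scintillation proximity competition assay. Test compounds competed against the radioligand, and bound counts were read by scintillation. Ac-(Cha)RAMASL-NH2 was run as standard competitor in every run. Potency is the ratio of standard IC50 to compound IC50.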

A short description of series [3]: Mean relative potency is the ratio of potencies of 'Ac-(Cha)RAMASL-NH2' and compound to inhibit MHC class II DRB1*0101. In a few lines: as §1
A further series deals with Cathepsin B (Bos taurus) (UniProt P07688). The series can be described thus: Percent of original compound remaining with cathepsin B after incubation for 4 hrs was determined by HPLC.
Series [4] relates to T-cell. The series can be described thus: T-cell inhibitory potency relative to the IC50 of a(Cha)AAAKTAAAAa-NH2 in MHC class II DRB1*0401. The class given is functional, Homo sapiens.
Series [5] in a line: Mean relative potency is the ratio of potencies of 'Ac-(Cha)RAMASL-NH2' and compound, to inhibit MHC class II DRB1*0101. In a few lines: as §1
A short description of series [6]: Mean relative potency is the ratio of potencies of 'Ac-(Cha)RAMASL-NH2' and compound, to inhibit MHC class II DRB1*0404. In a few lines:
as §1

Series [7] in a line: Mean relative potency is the ratio of potencies of 'Ac-(Cha)RAMASL-NH2' and compound, to inhibit MHC class II DRB1*0401. An outline of the steps: as §1
Series [8] can be described thus: Degradation half-time was evaluated. The class given is ADME. In a few lines: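 Each test peptide at 1.0 mg/mL in pH 6.0 phosphate buffer (88 mM KH2PO4, 12 mM Na2HPO4, 1.33 mM EDTA, 2.0 mM cysteine, internal standard) was prewarmed to 32 °C. Cathepsin B was preactivated 5 min at 37 °C and added at 0.3 U per micromole of compound. Half-time from ln(A0 − A) vs time, t1/2 = 0.693/k.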

As for `CC(=O)N[C@@H](CC1CCCCC1)C(=O)N[C@@H](CCCN=C(N)N)C(=O)N1Cc2ccccc2C[C@H]1C(=O)N[C@H]1CCc2cccc3c2N(C1=O)[C@H](C(=O)N[C@@H](CO)C(=O)N(C)[C@@H](C)C(N)=O)C3` (Ac-[Cha]R[Tic][Haic]S[NMeA]-NH2), the T-cell inhibition turned out to be 0.2 in the series with T-cell [1] and 0.7 in the series on T-cell [4]. Besides, the Mean relative potency in series [2] came out at 0.27; in series [3] it was 0.12. At Cathepsin B (Bos taurus), the % remaining came out at 109%.
Regarding `CSCC[C@H](NC(=O)[C@H](C)NC(=O)[C@H](CCCN=C(N)N)NC(=O)[C@H](CC1CCCCC1)NC(C)=O)C(=O)N[C@H](C)C(=O)N[C@@H](CO)C(N)=O`, the Mean relative potency was found to be 0.34 in series [5], 0.32 in series [6] and 1.14 in series [7].
Usually half-life stands for the time in which the quantity being followed falls by half. The low end stands for fast loss, the high end for slow loss. Consider `CSCC[C@H](NC(=O)[C@H](C)NC(=O)[C@H](CCCN=C(N)N)NC(=O)[C@H](CC1CCCCC1)NC(C)=O)C(=O)N(C)[C@@H](C)C(=O)N[C@@H](CO)C(=O)N[C@@H](CC(C)C)C(N)=O` (Ac-[Cha]RAM[NMeA]SL-NH2), for which, in series [8], the half-life turned out to be 7.3 min. Further, the figures for the Mean relative potency in [5] and in series [7] were 1.22 and 0.6, respectively. Further, at Cathepsin B (Bos taurus), the % remaining amounted to 0%.
Consider `CSCCC(NC(=O)[C@H]1Cc2ccccc2CN1C(=O)[C@H](CCCN=C(N)N)NC(=O)[C@H](CC1CCCCC1)NC(C)=O)C(=O)N(C)[C@@H](C)C(=O)N[C@@H](CO)C(=O)N(C)[C@@H](C)C(N)=O` (stereo partly drawn), for which the Mean relative potency in [2] is 1.05; in series [3] it was 0.89. The % remaining on Cathepsin B (Bos taurus) was determined as 99%.
Consider `CSCC[C@H](NC(=O)[C@H](C)NC(=O)[C@H](CCCN=C(N)N)NC(=O)[C@H](CC1CCCCC1)NC(C)=O)C(=O)N[C@@H](C)C(=O)N[C@@H](CO)C(=O)N(C)[C@@H](CC(C)C)C(N)=O`, for which, in [8], the half-life came to 4.6 min.
In the case of `CSCC[C@@H](NC(=O)[C@H]1Cc2ccccc2CN1C(=O)[C@H](CCCN=C(N)N)NC(=O)[C@H](CC1CCCCC1)NC(C)=O)C(=O)N1CCC(c2ccccc2)[C@@H]1C(=O)N[C@@H](CO)C(=O)N(C)[C@@H](C)C(N)=O` (stereo partly drawn), the T-cell inhibition with T-cell [1] is 6.9; with T-cell [4], 4.6. Besides, the Mean relative potency was 0.63 in series [2] and 0.84 in [3]. The % remaining at Cathepsin B (Bos taurus) amounted to 98%.
Regarding `CSCC[C@H](NC(=O)[C@H](C)N(C)C(=O)[C@H](CCCN=C(N)N)NC(=O)[C@H](CC1CCCCC1)NC(C)=O)C(=O)N1CCC(c2ccccc2)[C@H]1C(=O)N[C@@H](CO)C(=O)N(C)[C@@H](C)C(N)=O` (stereo partly drawn) (Ac-[Cha]R[NMeA]M[X1]S[NMeA]-NH2), the values for the T-cell inhibition with T-cell [1] and in the series on T-cell [4] were 3.7 and 1.2, respectively.
For `CSCC[C@H](NC(=O)[C@@H](NC(=O)[C@H](CCCN=C(N)N)NC(=O)[C@H](CC1CCCCC1)NC(C)=O)C(C)(C)C)C(=O)N(C)[C@@H](C)C(=O)N[C@@H](CO)C(=O)N[C@H](C(N)=O)C(C)(C)C`, the T-cell inhibition is on record as 2.9 in the series with T-cell [1] and 1.5 with T-cell [4].
For `CSCC[C@H](NC(=O)[C@H](c1ccccc1)N(C)C(=O)[C@H](CCCN=C(N)N)NC(=O)[C@H](CC1CCCCC1)NC(C)=O)C(=O)N[C@@H](C)C(=O)N[C@@H](CO)C(=O)N[C@H](C(N)=O)C(C)(C)C`, in that order: 5.37 and 3.2.
In the case of `CSCC[C@H](NC(=O)[C@H](C)NC(=O)[C@H](CCCN=C(N)N)NC(=O)[C@H](CC1CCCCC1)NC(C)=O)C(=O)N(C)[C@@H](C)C(=O)N[C@@H](CO)C(=O)N(C)[C@@H](CC(C)C)C(N)=O` (Ac-[Cha]RAM[NMeA]S[NMeL]-NH2), in series [8], the half-life was found to be 4.8 min. The % remaining on Cathepsin B (Bos taurus) was 0%.
For `CSCC[C@H](NC(=O)[C@H](C)N(C)C(=O)[C@H](CCCN=C(N)N)NC(=O)[C@H](CC1CCCCC1)NC(C)=O)C(=O)N(C)[C@@H](C)C(=O)N[C@@H](CO)C(=O)N(C)[C@@H](CC(C)C)C(N)=O` (Ac-[Cha]R[NMeA]M[NMeA]S[NMeL]-NH2), in that order: 10700 min and 99%.
As for `CSCC[C@H](NC(=O)[C@@H]1Cc2ccccc2CN1C(=O)[C@H](CCCN=C(N)N)NC(=O)[C@H](CC1CCCCC1)NC(C)=O)C(=O)N(C)[C@@H](C)C(=O)N[C@@H](CO)C(=O)N(C)[C@@H](C)C(N)=O`, the T-cell inhibition stood at 0.86 with T-cell [1] and 1.5 with T-cell [4].
Regarding `CSCC[C@H](NC(=O)[C@H](C)NC(=O)[C@H](CCCN=C(N)N)NC(=O)[C@H](CC1CCCCC1)NC(C)=O)C(=O)N[C@@H](C)C(=O)N[C@@H](CO)C(=O)N[C@@H](CC(C)C)C(N)=O` (Ac-[Cha]RAMASL-NH2), the T-cell inhibition worked out at 0.12 with T-cell [1] and 0 in the series on T-cell [4]. Moreover, the half-life in series [8] stood at 3 min. In addition, the Mean relative potency in [5], in series [6] and in series [7] was 1 each time. Also, the % remaining on Cathepsin B (Bos taurus) came to 0%.
Consider `CSCC[C@@H](NC(=O)[C@@H](c1ccccc1)N(C)C(=O)[C@H](CCCN=C(N)N)NC(=O)[C@H](CC1CCCCC1)NC(C)=O)C(=O)N[C@@H](C)C(=O)N[C@@H](CO)C(=O)N[C@H](C(N)=O)C(C)(C)C`, for which the Mean relative potency in series [2] was found to be 2.02; in [3], 1.15. Also, at Cathepsin B (Bos taurus), the % remaining was 93%.
Take `CSCC[C@H](NC(=O)[C@H](C)NC(=O)[C@H](CCCN=C(N)N)NC(=O)[C@H](CC1CCCCC1)NC(C)=O)C(N)=O` (Ac-[Cha]RAM-NH2): the Mean relative potency was determined as 0.05 in series [5], 0.005 in series [6] and 0.01 in series [7].
In the case of `CC(=O)N[C@@H](CC1CCCCC1)C(=O)N[C@@H](CCCN=C(N)N)C(=O)N(C)[C@@H](C)C(=O)N[C@H]1CCc2cccc3c2N(C1=O)[C@H](C(=O)N[C@@H](CO)C(=O)N(C)[C@@H](CC(C)C)C(N)=O)C3` (Ac-[Cha]R[NMeA][Haic]S[NMeL]-NH2), the T-cell inhibition is given as less than 0.04 in the series on T-cell [1] and 2.32 in the series on T-cell [4]. Further, the Mean relative potency turned out to be 0.18 in series [2] and 0.03 in series [3]. In addition, the % remaining on Cathepsin B (Bos taurus) was found to be 106%.
With `CC(=O)N[C@@H](CC1CCCCC1)C(=O)N[C@@H](CCCN=C(N)N)C(=O)N(C)[C@H](C(=O)N[C@H]1CCc2cccc3c2N(C1=O)[C@H](C(=O)N[C@@H](CO)C(=O)N(C)[C@@H](CC(C)C)C(N)=O)C3)c1ccccc1` (Ac-[Cha]R[NMePhg][Haic]S[NMeL]-NH2), the T-cell inhibition with T-cell [1] worked out at 0.1; with T-cell [4], 1. The Mean relative potency in [2] amounted to 0.11; in [3], 0.01. In addition, on Cathepsin B (Bos taurus), the % remaining turned out to be 95%.
As for `CSCC[C@H](NC(=O)[C@H](C)NC(=O)[C@H](CCCN=C(N)N)NC(=O)[C@H](CC1CCCCC1)NC(C)=O)C(=O)N[C@H](C)C(N)=O`, the Mean relative potency in series [5] came out at 0.25; in series [6], 0.03; in series [7], 0.07.
In the case of `CC(=O)N[C@@H](CC1CCCCC1)C(=O)N[C@@H](CCCN=C(N)N)C(=O)N(C)[C@H](C(=O)N[C@H]1CCc2cccc3c2N(C1=O)[C@H](C(=O)N[C@@H](CO)C(=O)NC(C(N)=O)C(C)(C)C)C3)c1ccccc1` (stereo partly drawn) (Ac-[Cha]R[NMePhg][Haic]S[ξTle]-NH2), the results for the T-cell inhibition in the series with T-cell [1] and in the series on T-cell [4] were 2.3 and 3, respectively. Also, the Mean relative potency in series [2] was found to be 0.23; in series [3] it was 0.06. In addition, the % remaining at Cathepsin B (Bos taurus) turned out to be 126%.
Regarding `CC(=O)N[C@@H](CC1CCCCC1)C(=O)N[C@@H](CCCN=C(N)N)C(=O)N[C@@H](C)C(N)=O`, the Mean relative potency in series [5], in [6] and in [7] was 0 each time.
For the compound `CSCC[C@@H](NC(=O)[C@H](NC(=O)[C@H](CCCN=C(N)N)NC(=O)[C@H](CC1CCCCC1)NC(C)=O)C(C)(C)C)C(=O)N(C)[C@@H](C)C(=O)N[C@@H](CO)C(=O)N[C@H](C(N)=O)C(C)(C)C`, the Mean relative potency amounted to 0.38 in series [2] and 0.29 in series [3]. For the same compound, the % remaining at Cathepsin B (Bos taurus) worked out at 97%.
With `CC(=O)N[C@@H](CC1CCCCC1)C(=O)N[C@@H](CCCN=C(N)N)C(=O)N(C)[C@H](C(=O)N[C@H]1CCc2cccc3c2N(C1=O)[C@H](C(=O)N[C@@H](CO)C(=O)N(C)C(C)C(N)=O)C3)c1ccccc1` (stereo partly drawn) (Ac-[Cha]R[NMePhg][Haic]S[ξNMeA]-NH2), the figures for the T-cell inhibition in the series on T-cell [1] and in the series on T-cell [4] were less than 0.2 and 4.6, respectively. In addition, the values for the Mean relative potency in series [2] and in [3] were 0.37 and 0.01, respectively. Also, the % remaining at Cathepsin B (Bos taurus) was found to be 141%.
`CSCC[C@@H](NC(=O)[C@@H](c1ccccc1)N(C)C(=O)[C@H](CCCN=C(N)N)NC(=O)[C@H](CC1CCCCC1)NC(C)=O)C(=O)N(C)[C@@H](C)C(=O)N[C@@H](CO)C(=O)N[C@H](C(N)=O)C(C)(C)C`: the figures for the Mean relative potency in [2] and in series [3] were 1.27 and 1.64, respectively. Also, the % remaining on Cathepsin B (Bos taurus) worked out at 43%.
